Data on one molecule can be found in ChEMBL document CHEMBL2346497, “Synthesis of novel cognition enhancers with pyrazolo[5,1-c][1,2,4]benzotriazine core acting at γ-aminobutyric acid type A (GABA(A)) receptor” (Bioorg Med Chem, 2013).

For series [1], the target named is T1, Gamma-aminobutyric acid receptor subunit alpha-5 (Homo sapiens) (UniProt P31644).
T1 sequence (whole entry): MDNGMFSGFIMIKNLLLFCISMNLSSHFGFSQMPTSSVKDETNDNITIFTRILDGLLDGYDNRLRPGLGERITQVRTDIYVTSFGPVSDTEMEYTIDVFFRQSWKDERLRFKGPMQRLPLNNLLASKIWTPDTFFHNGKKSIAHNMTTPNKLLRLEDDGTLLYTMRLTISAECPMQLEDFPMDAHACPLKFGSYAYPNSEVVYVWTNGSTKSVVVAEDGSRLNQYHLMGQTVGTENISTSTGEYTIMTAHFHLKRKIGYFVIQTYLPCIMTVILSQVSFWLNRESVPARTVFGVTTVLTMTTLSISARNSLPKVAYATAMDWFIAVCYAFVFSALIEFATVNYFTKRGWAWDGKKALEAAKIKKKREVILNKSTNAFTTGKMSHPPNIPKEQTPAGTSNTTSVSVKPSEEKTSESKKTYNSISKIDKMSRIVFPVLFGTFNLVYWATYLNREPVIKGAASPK
The series can be described thus: Displacement of [3H]Ro15-1788 from recombinant GABA-A alpha5beta2gamma2 receptor benzodiazepine binding site (unknown origin) at 10 uM after 1 hr relative to control.

Series [2] has as its system Mus musculus. Briefly: Neurotoxicity in CD1 albino mouse assessed as decrease in number of falls from rotating rod at 10 mg/kg, po by rota-rod test relative to control. It counts as toxicity, organism-based. Also noted: dose 10 mg/kg, route oral. The note with it: in vivo, TDE = time-dependent effect. The method, boiled down: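 Motor coordination was tested on a rota-rod turning at 24 rpm in male CD-1 mice dosed po in 1% CMC. Falls within 30 s were counted at a pretest and at 15, 30, 45 and 60 min after dosing. Each value is the mean of five mice, compared with CMC-treated controls.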

Series [3] has as its target GABA A receptor alpha-2/beta-2/gamma-2 (Homo sapiens) (UniProt P47870+P18507+P47869). Briefly: Displacement of [3H]Ro15-1788 from recombinant GABA-A alpha2beta2gamma2 receptor benzodiazepine binding site (unknown origin) at 10 uM after 1 hr relative to control. Format: protein-complex assay. The method, boiled down:
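Membranes came from clonal mammalian cell lines expressing α1β2γ2, α2β2γ2 or α5β3γ2 receptors, grown in MEM/EBSS with 10% FCS at 37 °C. Membranes were resuspended in 10 mM potassium phosphate, pH 7.4, with 100 mM KCl. Assays used 1–2 nM [3H]Ro15-1788 and test compound from 10^-9 to 10^-5 M, at least six concentrations. Diazepam at 10^-5 M defined nonspecific binding. Incubation ran 1 h at 4 °C. Single-point % inhibition was measured at 10 µM, and Ki by curve fitting; n = 5, in duplicate.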

Series [4] relates to Rattus norvegicus. The series can be described thus: Induction of acetylcholine release in Harlan Wistar rat parietal cortex at 10 mg/kg, ip after 60 to 80 mins by microdialysis method. Format: functional, organism-based. Also noted: dose 10 mg/kg. The method, boiled down:
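Microdialysis in the parietal cortex of male Wistar rats, with a horizontal tube implanted at AP 0.5 mm and H 2.3 mm from bregma. One day after surgery the tube was perfused with Ringer containing physostigmine. After a 1 h settling period, 20-min fractions were collected into HCl. Drug was given ip in 1% CMC at time 0. ACh was measured by HPLC with electrochemical detection, n = 6 rats.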

The test system of series [5] is Rattus norvegicus. The series can be described thus: Procognitive effect in Harlan Wistar rat assessed as exploring time of familiar rat during social investigatory behaviour at 1 mg/kg, po administered 30 mins prior to testing measured for 5 mins by social learning test (reference value: 27.6 secs). It counts as functional.

Active and inactive are the calls of the source. The rule behind the calls is not given here.

Take `Cc1cnn2c1n[n+]([O-])c1ccc(OCc3ccncc3)cc12`: the inhibition is 36% in series [1] and 5% in series [3]. Also, the Activity result in series [2] was “tde”. Also, the result in series [4] was Active. The Time in series [5] is 33.2 s.
